In brackets after ≈: the same amount, converted by molar mass.
How the values were obtained:
Type in all cases: functional
[1] = system: Mycobacterium tuberculosis; assay: Antimycobacterial activity against Mycobacterium tuberculosis H37Rv after 14 days by serial dilution technique; conditions: 336 h
In short: (§1)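 H37Rv kept on L–J medium at 37 °C. Inoculum made by homogenizing growth with glass beads in Tween-albumin Middlebrook 7H9, letting large particles settle, and adjusting the supernatant to 3 ×10⁸ CFU by McFarland standard, with CFU/mL checked by plating. 0.1 mL went onto L–J slants with Gruft supplement holding serially diluted compound. Incubated 37 °C, read at 14, 21, 30 days. MIC was the lowest concentration with clear tubes; triplicate.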

[2] = system: Mycobacterium tuberculosis; assay: Antimycobacterial activity against Mycobacterium tuberculosis H37Rv after 21 days by serial dilution technique; conditions: 504 h; in short: as §1
[3] = system: Mycobacterium tuberculosis; assay: Antimycobacterial activity against Mycobacterium tuberculosis H37Rv after 30 days by serial dilution technique; in short: as §1

SMILES	MIC [1] [µg/mL]	MIC [2] [µg/mL]	MIC [3] [µg/mL]
CCOC(=O)C1=C(Nc2ccccc2C)N=CN2CCN=C12	> 200	> 200	> 200
CCOC(=O)C1=C(Nc2ccc(Br)cc2)N=C(c2ccccc2)N2CCN=C12	100 (≈ 228 µM)	100 (≈ 228 µM)	> 200
CCOC(=O)C1=C(Nc2ccccc2)N=CN2CCN=C12	20 (≈ 70.3 µM)	20 (≈ 70.3 µM)	50 (≈ 176 µM)
CCNC1=C(C(=O)OCC)C2=NCCN2C=N1	> 200	> 200	> 200
CCNC1=C(C(=O)OCC)C2=NCCN2C(c2ccccc2)=N1	> 200	> 200	> 200
CCOC(=O)C1=C(Nc2ccccc2OC)N=CN2CCN=C12	> 200	> 200	> 200
CCOC(=O)C1=C(Nc2cccc(Cl)c2)N=C(c2ccccc2)N2CCN=C12	> 200	> 200	> 200
CCOC(=O)C1=C(Nc2ccc(C)cc2)N=CN2CCN=C12	5 (≈ 16.8 µM)	5 (≈ 16.8 µM)	50 (≈ 168 µM)
CCOC(=O)C1=C(Nc2ccccc2F)N=CN2CCN=C12	5 (≈ 16.5 µM)	5 (≈ 16.5 µM)	50 (≈ 165 µM)
NCC[C@H](O)C(=O)N[C@@H]1C[C@H](N)[C@@H](O[C@H]2O[C@H](CN)[C@@H](O)[C@H](O)[C@H]2O)[C@H](O)[C@H]1O[C@H]1O[C@H](CO)[C@@H](O)[C@H](N)[C@H]1O [AMIKACIN]	2 (≈ 3.42 µM)	2 (≈ 3.42 µM)	2 (≈ 3.42 µM)
CCOC(=O)C1=C(Nc2ccccc2F)N=C(c2ccccc2)N2CCN=C12	> 200	> 200	> 200
CO[C@H]1/C=C/O[C@@]2(C)Oc3c(C)c(O)c4c(c3C2=O)C2=NC3(CCN(CC(C)C)CC3)NC2=C(NC(=O)/C(C)=C\C=C\[C@H](C)[C@H](O)[C@@H](C)[C@@H](O)[C@@H](C)[C@H](OC(C)=O)[C@@H]1C)C4=O [RIFABUTIN]	0.05 (≈ 0.059 µM)	0.05 (≈ 0.059 µM)	0.05 (≈ 0.059 µM)
CCOC(=O)C1=C(Nc2ccccc2OC)N=C(c2ccccc2)N2CCN=C12	> 200	> 200	> 200
CCOC(=O)C1=C(Nc2cccc(C(F)(F)F)c2)N=CN2CCN=C12	100 (≈ 284 µM)	100 (≈ 284 µM)	> 200
CCOC(=O)C1=C(Nc2ccccc2Cl)N=C(c2ccccc2)N2CCN=C12	> 200	> 200	> 200
CCOC(=O)C1=C(NCc2ccccc2)N=C(c2ccccc2)N2CCN=C12	> 200	> 200	> 200

SMILES	MIC [1] [µg/mL]	MIC [2] [µg/mL]	MIC [3] [µg/mL]
CCOC(=O)C1=C(Nc2ccc(Br)cc2)N=CN2CCN=C12	50 (≈ 138 µM)	50 (≈ 138 µM)	100 (≈ 275 µM)
CCOC(=O)C1=C(NC)N=C(c2ccccc2)N2CCN=C12	> 200	> 200	> 200
CCOC(=O)C1=C(Nc2ccc(Cl)cc2)N=C(c2ccccc2)N2CCN=C12	20 (≈ 50.7 µM)	20 (≈ 50.7 µM)	50 (≈ 127 µM)
CCOC(=O)C1=C(Nc2ccccc2C)N=C(c2ccccc2)N2CCN=C12	100 (≈ 267 µM)	100 (≈ 267 µM)	> 200
CCOC(=O)C1=C(NCc2ccccc2)N=CN2CCN=C12	20 (≈ 67 µM)	20 (≈ 67 µM)	100 (≈ 335 µM)
CCOC(=O)C1=C(Nc2cccc(C)c2)N=CN2CCN=C12	> 200	> 200	> 200
CCOC(=O)C1=C(Nc2ccccc2Cl)N=CN2CCN=C12	> 200	> 200	> 200
CCOC(=O)C1=C(Nc2ccc(F)cc2)N=C(c2ccccc2)N2CCN=C12	5 (≈ 13.2 µM)	5 (≈ 13.2 µM)	20 (≈ 52.9 µM)
CCOC(=O)C1=C(Nc2ccc(OC)cc2)N=C(c2ccccc2)N2CCN=C12	5 (≈ 12.8 µM)	5 (≈ 12.8 µM)	50 (≈ 128 µM)
CCOC(=O)C1=C(Nc2ccc(Cl)cc2)N=CN2CCN=C12	5 (≈ 15.7 µM)	5 (≈ 15.7 µM)	20 (≈ 62.7 µM)
CCOC(=O)C1=C(Nc2ccccc2)N=C(c2ccccc2)N2CCN=C12	50 (≈ 139 µM)	50 (≈ 139 µM)	100 (≈ 277 µM)
CCOC(=O)C1=C(Nc2cccc(Cl)c2)N=CN2CCN=C12	> 200	> 200	> 200
CCOC(=O)C1=C(Nc2ccc(F)cc2)N=CN2CCN=C12	5 (≈ 16.5 µM)	5 (≈ 16.5 µM)	20 (≈ 66.2 µM)
CCOC(=O)C1=C(Nc2ccc(OC)cc2)N=CN2CCN=C12	2 (≈ 6.36 µM)	2 (≈ 6.36 µM)	20 (≈ 63.6 µM)
CCOC(=O)C1=C(Nc2ccc(C)cc2)N=C(c2ccccc2)N2CCN=C12	100 (≈ 267 µM)	100 (≈ 267 µM)	> 200
CCOC(=O)C1=C(NC)N=CN2CCN=C12	> 200	> 200	> 200

Reference: ChEMBL document CHEMBL1154153, “Design, synthesis and antimycobacterial activity of some novel imidazo[1,2-c]pyrimidines” (2009)
